Assay results as given in ChEMBL document CHEMBL4431385, “Substituted tetracyclic indole core derivatives of HCV NS5A inhibitor MK-8742” (Bioorg Med Chem Lett, 2016).
Residue numbers refer to the chain shown, from its start.

What was measured:
[1] = system: T1, Nonstructural protein 5A (Hepatitis C virus), Q5L478 [Y93H]; experiment: Inhibition of HCV GT1a NS5A Y93H mutant assessed as suppression of replicon RNA level by real-time PCR analysis; conditions: Hepatitis C virus subtype 1a
T1 sequence (whole entry): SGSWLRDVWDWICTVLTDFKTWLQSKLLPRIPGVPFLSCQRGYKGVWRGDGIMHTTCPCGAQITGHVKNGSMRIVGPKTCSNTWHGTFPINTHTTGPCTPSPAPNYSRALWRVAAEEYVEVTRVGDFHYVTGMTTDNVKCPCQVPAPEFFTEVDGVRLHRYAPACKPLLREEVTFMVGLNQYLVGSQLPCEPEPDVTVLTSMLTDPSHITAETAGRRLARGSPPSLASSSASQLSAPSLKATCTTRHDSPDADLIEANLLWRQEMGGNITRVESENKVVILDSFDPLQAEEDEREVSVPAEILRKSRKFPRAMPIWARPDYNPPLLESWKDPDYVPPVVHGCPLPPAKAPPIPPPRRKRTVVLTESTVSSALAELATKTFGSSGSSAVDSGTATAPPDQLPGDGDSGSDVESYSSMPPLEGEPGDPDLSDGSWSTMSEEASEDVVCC

[2] = system: Nonstructural protein 5A (Hepatitis C virus), Q5L478 [UNDEFINED MUTATION]; experiment: Inhibition of HCV GT1a NS5A L31V mutant assessed as suppression of replicon RNA level by real-time PCR analysis; conditions: Hepatitis C virus subtype 1a
[3] = target: T2, Nonstructural protein 5A (Hepatitis C virus) (UniProt Q5L478); experiment: Inhibition of HCV GT2b NS5A assessed as suppression of replicon RNA level by real-time PCR analysis; conditions: Hepatitis C virus subtype 2b
T2 sequence (whole entry): T1 sequence (whole entry) with H93Y
Method in brief: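 GT2b replicon, which carries the naturally occurring NS5A 31M resistance-associated variant; potency given as EC90 in nM.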

[4] = target: T2, Nonstructural protein 5A (Hepatitis C virus); experiment: Inhibition of HCV GT3a NS5A assessed as suppression of replicon RNA level by real-time PCR analysis; conditions: Hepatitis C virus subtype 3a
[5] = target: T2, Nonstructural protein 5A (Hepatitis C virus); experiment: Inhibition of HCV GT1a NS5A assessed as suppression of replicon RNA level by real-time PCR analysis; conditions: Hepatitis C virus subtype 1a
[6] = target: T2, Nonstructural protein 5A (Hepatitis C virus); experiment: Inhibition of HCV GT1b NS5A assessed as suppression of replicon RNA level by real-time PCR analysis; conditions: Hepatitis C virus subtype 1b

Row | SMILES | EC90 [1] [pM] | EC90 [2] [pM] | EC90 [3] [pM] | EC90 [4] [pM] | EC90 [5] [pM] | EC90 [6] [pM]
1 | COC(=O)N[C@H](C(=O)N1C[C@H](F)C[C@H]1c1ncc(-c2cc(F)c3c(c2)OC(c2cccc(O[C@@H]4CCOC4)c2)n2c-3cc3cc(-c4cnc([C@@H]5C[C@@H](F)CN5C(=O)[C@@H](NC(=O)OC)C(C)C)[nH]4)ccc32)[nH]1)C(C)C (mixture of isomers) | 1000 | 7000 | 2000 | 2000 | 40 | 
2 | COC(=O)N[C@H](C(=O)N1CCC[C@H]1c1ncc(-c2cc(F)c3c(c2)OC(c2ccc(OC)cc2)n2c-3cc3cc(-c4cnc([C@@H]5CCCN5C(=O)[C@@H](NC(=O)OC)C(C)C)[nH]4)ccc32)[nH]1)C(C)C (some centres undefined) | 3000 | 200 | 5000 |  | 10 | 
3 | COC(=O)N[C@H](C(=O)N1CCC[C@H]1c1ncc(-c2ccc3c(c2)cc2n3C(c3ccc(OC(F)(F)F)cc3)Oc3cc(-c4cnc([C@@H]5C[C@@H](F)CN5C(=O)[C@@H](NC(=O)OC)C(C)C)[nH]4)cc(F)c3-2)[nH]1)C(C)C (some centres undefined) | 300 |  | 13000 |  | 30 | 8
4 | CCOc1cccc(C2Oc3cc(-c4cnc([C@@H]5CCCN5C(=O)[C@@H](NC(=O)OC)C(C)C)[nH]4)cc(F)c3-c3cc4cc(-c5cnc([C@@H]6CCCN6C(=O)[C@@H](NC(=O)OC)C(C)C)[nH]5)ccc4n32)c1 (some centres undefined) | 2000 | 200 | 8000 | 20 | 10 | 
5 | COC(=O)N[C@H](C(=O)N1C[C@H](F)C[C@H]1c1ncc(-c2cc(F)c3c(c2)OC(c2cccc(OC)c2)n2c-3cc3cc(-c4cnc([C@@H]5C[C@@H](F)CN5C(=O)[C@@H](NC(=O)OC)C(C)C)[nH]4)ccc32)[nH]1)C(C)C (some centres undefined) | 70 | 2000 | 39000 |  | 6 | 7
6 | COC(=O)N[C@H](C(=O)N1CCC[C@H]1c1ncc(-c2ccc3c(c2)cc2n3C(c3cccc(OC(F)(F)F)c3)Oc3cc(-c4cnc([C@@H]5C[C@@H](F)CN5C(=O)[C@@H](NC(=O)OC)C(C)C)[nH]4)ccc3-2)[nH]1)C(C)C (some centres undefined) | 1700 | 1800 | 48000 |  | 20 | 
7 | COC(=O)N[C@H](C(=O)N1CCC[C@H]1c1ncc(-c2ccc3c(c2)OC(c2cc(Cl)cc(OC)c2)n2c-3cc3cc(-c4cnc([C@@H]5CCCN5C(=O)[C@@H](NC(=O)OC)C(C)C)[nH]4)ccc32)[nH]1)C(C)C (mixture of isomers) | 15000 | 200 | 202000 | 800 | 30 | 
8 | CCCCOc1cccc(C2Oc3cc(-c4cnc([C@@H]5C[C@@H](F)CN5C(=O)[C@@H](NC(=O)OC)C(C)C)[nH]4)cc(F)c3-c3cc4cc(-c5cnc([C@@H]6C[C@@H](F)CN6C(=O)[C@@H](NC(=O)OC)C(C)C)[nH]5)ccc4n32)c1 (some centres undefined) | 100 | 4000 | 126000 |  |  | 8
9 | COC(=O)N[C@H](C(=O)N1CCC[C@H]1c1ncc(-c2ccc3c(c2)OCn2c-3cc3c(F)c(-c4cnc([C@@H]5CCCN5C(=O)[C@@H](NC(=O)OC)C(C)C)[nH]4)ccc32)[nH]1)C(C)C |  |  |  |  | > 800 | > 500
10 | COC(=O)N[C@H](C(=O)N1CCC[C@H]1c1ncc(-c2cc(F)c3c(c2)OC(c2cccc(OC(C)C)c2)n2c-3cc3cc(-c4cnc([C@@H]5CCCN5C(=O)[C@@H](NC(=O)OC)C(C)C)[nH]4)ccc32)[nH]1)C(C)C (some centres undefined) | 6000 | 200 | 18000 | 50 | 10 | 
11 | COC(=O)N[C@H](C(=O)N1CCC[C@H]1c1ncc(-c2ccc3c(c2)cc2n3C(c3cccc(OC(C)C)c3)Oc3cc(-c4cnc([C@@H]5C[C@@H](F)CN5C(=O)[C@@H](NC(=O)OC)C(C)C)[nH]4)cc(F)c3-2)[nH]1)C(C)C (some centres undefined) | 900 | 600 | 28000 | 70 | 10 | 
12 | CCOc1cccc(C2Oc3cc(-c4cnc([C@@H]5CCCN5C(=O)[C@@H](NC(=O)OC)C(C)C)[nH]4)ccc3-c3cc4cc(-c5cnc([C@@H]6CCCN6C(=O)[C@@H](NC(=O)OC)C(C)C)[nH]5)ccc4n32)c1 (some centres undefined) | 16000 | 900 | 22000 | 200 | 20 | 
13 | COC(=O)N[C@H](C(=O)N1CCC[C@H]1c1ncc(-c2ccc3c(c2)OC(c2cc(OC)cc(OC)c2)n2c-3cc3cc(-c4cnc([C@@H]5CCCN5C(=O)[C@@H](NC(=O)OC)C(C)C)[nH]4)ccc32)[nH]1)C(C)C (some centres undefined) | 8000 | 300 | 11000 | 80 | 4 | 
14 | COC(=O)N[C@H](C(=O)N1CCC[C@H]1c1ncc(-c2cc3c(c(C4CC4)c2)-c2cc4cc(-c5cnc([C@@H]6CCCN6C(=O)[C@@H](NC(=O)OC)C(C)C)[nH]5)ccc4n2CO3)[nH]1)C(C)C | 890000 | 700 | 454000 | 74000 | 700 | 
15 | COC(=O)N[C@H](C(=O)N1C[C@H](F)C[C@H]1c1ncc(-c2cc(F)c3c(c2)OC(c2cccc(OC(C)C)c2)n2c-3cc3cc(-c4cnc([C@@H]5C[C@@H](F)CN5C(=O)[C@@H](NC(=O)OC)C(C)C)[nH]4)ccc32)[nH]1)C(C)C (some centres undefined) | 100 | 4000 | 122000 | 1000 | 10 | 
16 | COC(=O)N[C@H](C(=O)N1CCC[C@H]1c1ncc(-c2ccc3c(c2)OC(c2ccc(OC)cc2)n2c-3cc3cc(-c4cnc([C@@H]5CCCN5C(=O)[C@@H](NC(=O)OC)C(C)C)[nH]4)ccc32)[nH]1)C(C)C (some centres undefined) | 82000 |  | 15000 |  | 40 | 
17 | CCOc1cccc(C2Oc3cc(-c4cnc([C@@H]5C[C@@H](F)CN5C(=O)[C@@H](NC(=O)OC)C(C)C)[nH]4)cc(F)c3-c3cc4cc(-c5cnc([C@@H]6C[C@@H](F)CN6C(=O)[C@@H](NC(=O)OC)C(C)C)[nH]5)ccc4n32)c1 (some centres undefined) | 200 | 3000 | 69000 | 600 | 10 | 
18 | COC(=O)N[C@H](C(=O)N1CCC[C@H]1c1ncc(-c2cc(F)c3c(c2)OC(c2cc(OC)cc(OC)c2)n2c-3cc3cc(-c4cnc([C@@H]5CCCN5C(=O)[C@@H](NC(=O)OC)C(C)C)[nH]4)ccc32)[nH]1)C(C)C (some centres undefined) | 3000 | 100 | 600 | 60 | 4 | 
19 | COC(=O)N[C@H](C(=O)N1C[C@H](F)C[C@H]1c1ncc(-c2cc(F)c3c(c2)OC(c2ccc(OC(F)(F)F)cc2)n2c-3cc3cc(-c4cnc([C@@H]5C[C@@H](F)CN5C(=O)[C@@H](NC(=O)OC)C(C)C)[nH]4)ccc32)[nH]1)C(C)C (some centres undefined) | 200 |  | 35000 | 1000 | 10 | 
20 | CCOc1cccc(C2Oc3cc(-c4cnc([C@@H]5C[C@@H](F)CN5C(=O)[C@@H](NC(=O)OC)C(C)C)[nH]4)cc(F)c3-c3cc4cc(-c5cnc([C@@H]6CCCN6C(=O)[C@@H](NC(=O)OC)C(C)C)[nH]5)ccc4n32)c1 (some centres undefined) | 400 |  | 17000 | 100 | 10 | 
21 | COC(=O)N[C@H](C(=O)N1CCC[C@H]1c1ncc(-c2cc3c(c(-c4ccccc4)c2)-c2cc4cc(-c5cnc([C@@H]6CCCN6C(=O)[C@@H](NC(=O)OC)C(C)C)[nH]5)ccc4n2CO3)[nH]1)C(C)C | 250000 | 1000 | 108000 | 47000 | 1000 | 
22 | COC(=O)N[C@H](C(=O)N1CCC[C@H]1c1ncc(-c2ccc3c(c2)cc2n3C(c3cccc(OC(F)F)c3)Oc3cc(-c4cnc([C@@H]5C[C@@H](F)CN5C(=O)[C@@H](NC(=O)OC)C(C)C)[nH]4)cc(F)c3-2)[nH]1)C(C)C (some centres undefined) | 300 | 700 | 22000 | 200 | 2 | 
23 | COC(=O)N[C@H](C(=O)N1CCC[C@H]1c1ncc(-c2ccc3c(c2)OC(c2cccc(OC(C)C)c2)n2c-3cc3cc(-c4cnc([C@@H]5CCCN5C(=O)[C@@H](NC(=O)OC)C(C)C)[nH]4)ccc32)[nH]1)C(C)C (some centres undefined) | 34000 | 500 | 145000 | 80 | 10 | 
